Source: ChEMBL document CHEMBL3826876, “Toward the Development of Specific G-Quadruplex Binders: Synthesis, Biophysical, and Biological Studies of New Hydrazone Derivatives” (J Med Chem, 2016)
pIC50: −log10 of the molar value. Blank lines part the entries; values can stand above or below the compound they belong to. Active and inactive are the calls of the source. The calls are words filed in the database; no cut-off is given here.

Experiments:
U2OS [1] = assay: Cytotoxicity against human U2OS cells assessed as cell killing after 1 hr by MTT assay; type: functional, cell-based
Summary of the method: (§1)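 U2OS and HCT116 in DMEM with 10% FBS, 1% L-glutamine, seeded at 40000 cells/ml; 24 h later exposed for 1 h or 24 h, then drug-free medium 1-2 days. MTT 1 h at 37 °C, DMSO solubilisation, absorbance 595 nm. IC50 by linear regression; two independent experiments in triplicate, mean ± SE.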

[2] = Cytotoxicity against human HCT116 cells assessed as cell killing after 1 hr by MTT assay; type: functional, cell-based; settings: HCT-116, 1 h; summary of the method: as §1
U2OS [3] = assay: Cytotoxicity against human U2OS cells assessed as cell killing after 24 hrs by MTT assay; type: functional, cell-based; summary of the method: as §1
[4] = Cytotoxicity against human HCT116 cells assessed as cell killing after 24 hrs by MTT assay; type: functional, cell-based; settings: HCT-116, 24 h; summary of the method: as §1
U2OS [5] = assay: Stabilization of nuclear G-quadruplex DNA in human U2OS cells at 2 to 10 uM after 24 hrs by DAPI staining based immunofluorescence assay; type: cell-based
Summary of the method: (§2)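 U2OS seeded at 100000 cells/ml, treated 24 h after seeding for 24 h; fixed methanol:acetic acid 3:1, 0.1% Triton X-100, 2% milk block. Stained with in-house His-purified BG4, anti-FLAG, Alexa 488 anti-rabbit; nuclei DAPI. Per-cell signal as corrected total cell fluorescence; Student's t test.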

[6] = Binding affinity to synthetic telomere 23 parallel G-quadruplex DNA assessed as change in melting temperature at 4 mol equiv in presence of 100 mM KCl buffer by circular dichroism spectroscopic analysis
Summary of the method: (§3)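 CD melting, 20-100 °C at 1 °C/min, signal at 264 (parallel), 290 (antiparallel) or 280 nm (duplex). G4 DNA 10 µM or duplex 15 µM, folded by heating at 90 °C 5 min and slow cooling, in 10 mM potassium phosphate (c-kit1, Tel23, Tel26) or lithium phosphate (Tel23-p, ds12) pH 7.0 with 100 mM KCl. Ligand 4 equiv; Tm by curve fit, ΔTm vs DNA alone; duplicate average.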

[7] = Binding affinity to synthetic c-MYC G-quadruplex DNA assessed as change in melting temperature at 4 mol equiv in presence of 20 mM KCl buffer by circular dichroism spectroscopic analysis
[8] = Effect on synthetic telomere 23 G-quadruplex DNA topology at 4 mol equiv by circular dichroism spectroscopic analysis
Summary of the method: (§4)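 CD spectra at 20 °C, 230-360 nm, 3 scans averaged, baseline subtracted; 10 µM G4 or 15 µM duplex in potassium- or lithium-phosphate pH 7.0 buffers with 100 mM KCl (c-kit2, c-myc: 5 mM potassium phosphate, 20 mM KCl); ligand 4 molar equiv added to folded DNA from 6 mM DMSO stock.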

[9] = Effect on synthetic c-KIT1 G-quadruplex DNA topology at 4 mol equiv by circular dichroism spectroscopic analysis; summary of the method: as §4
[10] = Effect on synthetic c-KIT2 G-quadruplex DNA topology at 4 mol equiv by circular dichroism spectroscopic analysis; summary of the method: as §4
[11] = Effect on synthetic c-MYC G-quadruplex DNA topology at 4 mol equiv by circular dichroism spectroscopic analysis; summary of the method: as §4
[12] = Effect on synthetic telomere 23 parallel G-quadruplex DNA topology at 4 mol equiv by circular dichroism spectroscopic analysis; summary of the method: as §4
[13] = Effect on synthetic telomere 26 G-quadruplex DNA topology at 4 mol equiv by circular dichroism spectroscopic analysis; summary of the method: as §4
[14] = Effect on synthetic self-complementary DNA 12-mer duplex topology at 4 mol equiv in presence of K+ ions by circular dichroism spectroscopic analysis; summary of the method: as §4
[15] = Binding affinity to synthetic c-KIT1 G-quadruplex DNA assessed as change in melting temperature at 4 mol equiv in presence of 100 mM KCl buffer by circular dichroism spectroscopic analysis; summary of the method: as §3
[16] = Binding affinity to synthetic c-KIT2 G-quadruplex DNA assessed as change in melting temperature at 4 mol equiv in presence of 20 mM KCl buffer by circular dichroism spectroscopic analysis
Summary of the method: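 CD melting as for other targets (20-100 °C, 1 °C/min, 10 µM folded G4, ligand 4 equiv), but in 5 mM potassium phosphate with 20 mM KCl; c-kit2 read at 264 nm as parallel G4. ΔTm from fitted Tm, duplicate average.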

[17] = Binding affinity to synthetic telomere 23 G-quadruplex DNA assessed as change in melting temperature at 4 mol equiv in presence of 100 mM KCl buffer by circular dichroism spectroscopic analysis; summary of the method: as §3
[18] = Binding affinity to synthetic telomere 26 G-quadruplex DNA assessed as change in melting temperature at 4 mol equiv in presence of 100 mM KCl buffer by circular dichroism spectroscopic analysis; summary of the method: as §3
[19] = Binding affinity to synthetic self-complementary DNA 12-mer duplex assessed as change in melting temperature at 4 mol equiv in presence of 100 mM KCl buffer by circular dichroism spectroscopic analysis; summary of the method: as §3
Homo sapiens = organism: Homo sapiens; assay: Binding affinity to human 5'-FAM/3'-TAMRA labeled telomere 21 G-quadruplex DNA assessed as increase in melting temperature by FRET assay
Summary of the method: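 FRET melting screen in 60 mM potassium cacodylate pH 7.4, labelled probe 400 nM annealed at 85 °C for 10 min; ligands at various concentrations up to 20 µM, diluted from 10 mM DMSO stock via 10 mM HCl. Excitation 450-495 nm, emission 515-545 nm, 30-100 °C in 0.5 °C steps with 30 s hold; ΔTm by curve fitting, triplicate.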

U2OS [20] = assay: Stabilization of nuclear G-quadruplex DNA in human U2OS cells at 10 uM after 24 hrs by DAPI staining based immunofluorescence assay; type: cell-based; summary of the method: as §2

SMILES: O=Cc1c(-c2ccccc2)nc2n1ccc1nc(-c3ccccc3)c(C=O)n12
pIC50 (U2OS [1]): 4.34
pIC50 [2]: 4.77
pIC50 (U2OS [3]): 5.04
pIC50 [4]: 5.39
Activity (U2OS [5]): inactive

ΔTm [6]: > 20 °C
ΔTm [7]: > 20 °C
Activity [8]: inactive
Activity [9]: inactive
Activity [10]: inactive
Activity [11]: inactive
Activity [12]: inactive
Activity [13]: inactive
Activity [14]: inactive
ΔTm [15]: > 15 °C
ΔTm [16]: > 20 °C
ΔTm [17]: -10 °C
ΔTm [18]: -4.5 °C
ΔTm [19]: 0.1 °C
Activity (Homo sapiens): Active
SMILES: N=C(N)N/N=C/c1c(-c2ccccc2)nc2ccn3c(/C=N/N=C(N)N)c(-c4ccccc4)nc3n12
Activity (U2OS [20]): Active
